From ChEMBL document CHEMBL1122877, “New antihistaminic N-heterocyclic 4-piperidinamines. 1. Synthesis and antihistaminic activity of N-(4-piperidinyl)-1H-benzimidazol-2-amines” (1985)

How the values were obtained:
[1] = In vivo protection from compound 48/80 induced lethality test in rats 1 hour after subcutaneous administration.; type: functional; conditions: Rattus norvegicus, sc
Method in brief: (§1)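 Male inbred Wistar rats (240-260 g), fasted overnight, held at 21 ± 1 °C and 65 ± 5% RH. Dosed sc or orally, vehicle 0.9% NaCl. Endpoint is survival at 4 h. ED50 by Finney from 5 rats per dose, at least 3 doses from a geometric series 0.0025-40 mg/kg. Estimated ED50 uses at least 2 rats per dose.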

[2] = In vivo anti-histaminic protection from 48/80 induced lethality in rats 2 hours after oral administration; type: functional; conditions: Rattus norvegicus; method in brief: as §1
[3] = In vivo anti-histaminic protection from 48/80 induced lethality in rats 1 hour after subcutaneous administration.; type: functional; conditions: Rattus norvegicus, sc; method in brief: as §1
[4] = In vivo anti-histaminic protection from 48/80 induced lethality in rats 2 hour after oral administration.; type: functional; conditions: Rattus norvegicus; method in brief: as §1
Cavia porcellus [5] = assay: Protection against intravenous histamine lithality in Guinea pigs 24 hour after oral administration; type: functional; conditions: for ED50: read-out: PD50
Method in brief: (§2)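 Male albino guinea pigs (280-360 g) given oral doses in 2-fold increments 3, 24 or 48 h before iv histamine dihydrochloride 1.25 mg/kg. Protection is survival at 1 h. PD50 by Finney from 4-6 animals per dose and time point, at least 3 doses from a geometric series 0.0025-5 mg/kg. Estimated PD50 uses at least 2 animals per dose.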

Cavia porcellus [6] = assay: Protection against intravenous histamine lithality in Guinea pigs 3 hour after oral administration; type: functional; conditions: for ED50: read-out: PD50; method in brief: as §2
Cavia porcellus [7] = assay: Protection against intravenous histamine lithality in Guinea pigs 48 hour after oral administration; type: functional; conditions: read-out: PD50; method in brief: as §2
[8] = molecular target: Histamine H1 receptor (Cavia porcellus) (UniProt P31389); assay: In vitro inhibition of histamine(H1) induced contraction of guinea pig ileum.; type: functional, tissue-based
Sequence of Histamine H1 receptor (Cavia porcellus) (P31389 whole entry): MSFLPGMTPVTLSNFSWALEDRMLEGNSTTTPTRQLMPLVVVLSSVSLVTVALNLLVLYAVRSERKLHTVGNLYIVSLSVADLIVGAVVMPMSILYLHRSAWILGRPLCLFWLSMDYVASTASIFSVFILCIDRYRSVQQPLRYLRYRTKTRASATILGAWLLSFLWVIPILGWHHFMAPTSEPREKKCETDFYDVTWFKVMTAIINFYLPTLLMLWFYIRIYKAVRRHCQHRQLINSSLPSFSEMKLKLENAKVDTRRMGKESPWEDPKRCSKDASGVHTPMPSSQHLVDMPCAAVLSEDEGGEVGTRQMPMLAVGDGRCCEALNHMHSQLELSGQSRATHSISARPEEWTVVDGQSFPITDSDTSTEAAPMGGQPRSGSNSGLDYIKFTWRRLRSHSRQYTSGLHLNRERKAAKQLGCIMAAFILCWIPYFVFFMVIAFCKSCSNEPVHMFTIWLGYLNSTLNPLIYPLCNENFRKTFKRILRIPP
Method in brief: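 Isolated guinea pig ileum in a bath. Cumulative histamine curves every 5 min, logarithmically increasing doses (5.4 × 10^-8, 1.6 × 10^-7, 5.4 × 10^-7 M, ...) until maximal contraction. Repeated after 5 min antagonist contact, then washout and two further curves. Highest test dose normally 0.04 mg/L. A10 = antagonist concentration giving a 10-fold rightward shift of the histamine curve.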

Compound | ED50 [1] [mg/kg] | ED50 [2] [mg/kg] | further results
CC(c1ccccc1)n1c(NC2CCN(CCc3ccccc3)CC2)nc2ccccc21 (stereo not drawn) | 2.5 |  | 
c1ccc(Cn2c(NC3CCN(CCc4cccs4)CC3)nc3ccccc32)cc1 | 0.63 |  | 
Fc1ccc(CCN2CCC(Nc3nc4ccccc4n3Cc3ccccc3)CC2)cc1 | 1.25 | > 2.5 | 
c1ccc(Cn2c(NC3CCN(CCCOc4ccccc4)CC3)nc3ccccc32)cc1 | 0.63 | 0.63 | 
Clc1ccc(Cn2c(NC3CCN(CCc4ccccc4)CC3)nc3ccccc32)cc1 | 2.5 |  | 
c1ccc(Cn2c(NC3CCN(C4CCCCC4)CC3)nc3ccccc32)cc1 |  |  | ED50 [3]: 0.63 mg/kg; ED50 [4]: > 2.5 mg/kg
c1ccc(CCN2CCC(Nc3nc4ccccc4n3Cc3ccccn3)CC2)cc1 | 0.16 | 2.5 | ED50 (Cavia porcellus [5]): 0.12 mg/kg; ED50 (Cavia porcellus [6]): 0.12 mg/kg; ED50 (Cavia porcellus [7]): > 0.16 mg/kg
CN(c1nc2ccccc2n1Cc1ccc(F)cc1)C1CCN(CCc2ccccc2)CC1 | 1.25 | 1.25 | 
CCOc1ccc(CCN2CCC(Nc3nc4ccccc4n3Cc3ccccc3)CC2)cc1 | 1.25 | 0.63 | 
Oc1nc2ccccc2n1CCCN1CCC(Nc2nc3ccccc3n2Cc2ccccc2)CC1 | 1.25 | 2.5 | ED50 (Cavia porcellus [5]): 0.6 mg/kg; ED50 (Cavia porcellus [6]): 0.16 mg/kg; ED50 (Cavia porcellus [7]): > 0.6 mg/kg
Cc1ccc(Cn2c(N(C)C3CCN(CCc4ccccc4)CC3)nc3ccccc32)cc1 | 2.5 |  | 
CN(c1nc2ccccc2n1Cc1ccc(Br)cc1)C1CCN(CCc2ccccc2)CC1 | 2.5 |  | 
Fc1ccc(CN2CCC(Nc3nc4ccccc4n3Cc3ccccc3)CC2)cc1 | 2.5 |  | 
Brc1ccc(Cn2c(NC3CCN(CCc4ccccc4)CC3)nc3ccccc32)cc1 | 1.25 |  | 
OC(COc1ccccc1)CN1CCC(Nc2nc3ccccc3n2Cc2ccccc2)CC1 (stereo not drawn) | 1.25 | 0.63 | ED50 (Cavia porcellus [5]): 0.6 mg/kg; ED50 (Cavia porcellus [6]): 0.35 mg/kg; ED50 (Cavia porcellus [7]): > 0.6 mg/kg
Oc1nc2ccccc2n1CCN1CCC(Nc2nc3ccccc3n2Cc2ccccc2)CC1 | 0.31 | 2.5 | ED50 (Cavia porcellus [5]): > 0.6 mg/kg; ED50 (Cavia porcellus [6]): 0.35 mg/kg
c1ccc(CCN2CCC(Nc3nc4ccccc4n3Cc3ccccc3)CC2)cc1 |  | 3.5 | ED50 (Cavia porcellus [5]): 0.35 mg/kg; ED50 (Cavia porcellus [6]): 0.25 mg/kg; ED50 (Cavia porcellus [7]): 0.25 mg/kg
CN1CCC(=C2c3ccccc3CCc3cccnc32)CC1 [AZATADINE] | 0.049 | 0.48 | ED50 (Cavia porcellus [5]): 1.36 mg/kg; ED50 (Cavia porcellus [6]): 0.014 mg/kg; ED50 (Cavia porcellus [7]): > 2.5 mg/kg
O=c1[nH]c2ccccc2n1CCCN1CCN(C(c2ccccc2)c2ccccc2)CC1 [OXATOMIDE] |  |  | PD 50 (Cavia porcellus [5]): >5 mg/kg; PD 50 (Cavia porcellus [6]): 0.18 mg/kg; ED50 [4]: 5.37 mg/kg
C(=C\c1ccccc1)/CN1CCC(Nc2nc3ccccc3n2Cc2ccccc2)CC1 | 1.25 | > 2.5 | 
c1ccc(CCCN2CCC(Nc3nc4ccccc4n3Cc3ccccc3)CC2)cc1 | 2.5 |  | ED50 (Cavia porcellus [5]): 0.35 mg/kg; ED50 (Cavia porcellus [6]): 0.35 mg/kg; ED50 (Cavia porcellus [7]): > 0.6 mg/kg
COc1ccc(CCN2CCC(Nc3nc4ccccc4n3Cc3ccccc3)CC2)cc1OC | 1.25 | > 2.5 | 
N#CC1(c2ccccc2)CCC(N2CCC(Nc3nc4ccccc4n3Cc3ccccc3)CC2)CC1 (stereo not drawn) | 2.5 |  | 
CCCCN(c1nc2ccccc2[nH]1)C1CCN(CCc2ccccc2)CC1 | 2.5 |  | 
CN(C)CCC(c1ccc(Cl)cc1)c1ccccn1 (stereo not drawn) [CHLORPHENIRAMINE] | 0.77 | 37.4 | 
CC(c1ccc(F)cc1)n1c(NC2CCN(CCc3ccccc3)CC2)nc2ccccc21 (stereo not drawn) | 1.25 | > 2.5 | 
Cc1ccc(Cn2c(NC3CCN(CCc4ccccc4)CC3)nc3ccccc32)cc1 | 1.25 | 2.5 | 

Compound | ED50 [1] [mg/kg] | ED50 [2] [mg/kg] | further results
CN1CCC(Nc2nc3ccccc3n2Cc2ccccc2)CC1 |  |  | ED50 [3]: 0.31 mg/kg; ED50 [4]: > 2.5 mg/kg
Cc1cccc(CCN2CCC(Nc3nc4ccccc4n3Cc3ccccc3)CC2)c1 | 1.25 | 2.5 | 
CCn1c(NC2CCN(CCc3ccccc3)CC2)nc2ccccc21 | 2.5 |  | 
Clc1ccc(CCN2CCC(Nc3nc4ccccc4n3Cc3ccccc3)CC2)cc1 | 2.5 |  | 
COc1ccccc1CCN1CCC(Nc2nc3ccccc3n2Cc2ccccc2)CC1 | 0.63 | 1.25 | 
c1ccc(CCN2CCC(Nc3nc4ccccc4n3CCc3ccccc3)CC2)cc1 | > 2.5 |  | 
COc1cc(CCN2CCC(Nc3nc4ccccc4n3Cc3ccccc3)CC2)cc(OC)c1OC | 0.63 | 1.25 | 
CCCCn1c(N(C)C2CCN(CCc3ccccc3)CC2)nc2ccccc21 | 2.5 |  | 
CCn1nnn(CCN2CCC(Nc3nc4ccccc4n3Cc3ccccc3)CC2)c1=O | 0.31 | > 2.5 | 
CCCCCn1c(NC2CCN(CCc3ccccc3)CC2)nc2ccccc21 | 2.5 |  | 
Fc1ccc(Cn2c(NC3CCN(CCc4ccccc4)CC3)nc3ccccc32)cc1 | 0.31 | 0.63 | ED50 (Cavia porcellus [5]): 0.08 mg/kg; ED50 (Cavia porcellus [6]): 0.45 mg/kg; ED50 (Cavia porcellus [7]): 0.12 mg/kg
FC(F)(F)c1cccc(CCN2CCC(Nc3nc4ccccc4n3Cc3ccccc3)CC2)c1 | 2.5 |  | 
CCCCN1CCC(Nc2nc3ccccc3n2Cc2ccccc2)CC1 |  |  | ED50 [3]: 0.31 mg/kg; ED50 [4]: > 2.5 mg/kg
CCn1c(N(Cc2ccccc2)C2CCN(CCc3ccccc3)CC2)nc2ccccc21 | > 2.5 |  | 
c1ccc(Cn2c(NC3CCN(CC4COc5ccccc5O4)CC3)nc3ccccc32)cc1 (stereo not drawn) | 2.5 |  | 
CC(c1ccccc1)N1CCC(Nc2nc3ccccc3n2Cc2ccccc2)CC1 (stereo not drawn) | 1.25 | > 2.5 | 
O=C(CCCN1CCC(Nc2nc3ccccc3n2Cc2ccccc2)CC1)c1ccc(F)cc1 | 2.5 |  | 
CC(Cn1c(NC2CCN(CCc3ccccc3)CC2)nc2ccccc21)c1ccccc1 (stereo not drawn) | 2.5 |  | 
COc1cccc(CCN2CCC(Nc3nc4ccccc4n3Cc3ccccc3)CC2)c1 | 0.63 | 0.31 | 
COc1ccc(CCN2CCC(Nc3nc4ccccc4n3Cc3ccccc3)CC2)cc1 | 1.25 | 0.63 | ED50 (Cavia porcellus [5]): 0.08 mg/kg; ED50 (Cavia porcellus [6]): 0.25 mg/kg; ED50 (Cavia porcellus [7]): 0.16 mg/kg
CN(C)CCOC(c1ccccc1)c1ccccc1 [DIPHENHYDRAMINE] | 4 | 37.4 | ED50 (Cavia porcellus [6]): > 2.5 mg/kg; A10 [8]: 0.66 mg/L
CN1CCC(Nc2nc3ccccc3n2C)CC1 | > 2.5 |  | 
Fc1ccccc1Cn1c(NC2CCN(CCc3ccccc3)CC2)nc2ccccc21 | 1.25 | 2.5 | 
CN(c1nc2ccccc2n1Cc1ccccc1)C1CCN(CCc2ccccc2)CC1 | 2.5 |  | 
C=CCN1CCC(Nc2nc3ccccc3n2Cc2ccccc2)CC1 | 0.63 | 0.63 | 
CCn1c(N(C)C2CCN(CCc3ccccc3)CC2)nc2ccccc21 | 0.63 | > 2.5 | 
CCCCn1c(NC2CCN(CCc3ccccc3)CC2)nc2ccccc21 | 2.5 |  | 
